Source: ChEMBL document CHEMBL1122513, “Synthesis and antiviral activity of carbocyclic analogues of 2'-deoxyribofuranosides of 2-amino-6-substituted-purines and of 2-amino-6-substituted-8-azapurines” (J Med Chem, 1984)
Converted amounts (≈) assume the structure as drawn. “And” between values parts separate entries of the source, which are not always exact repeats. Identical values can stand only once.

Experiments:
Human alphaherpesvirus 2 [1] = experiment: In vitro antiviral activity in secondary cultures of rabbit kidney cells infected with HSV type 2 strain MS; format: functional
Summary of the method: (§1)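 Scored as a virus rating (VR) from inhibition of CPE caused by HSV-1 strain 377 or HSV-2 strain MS in secondary rabbit kidney cultures or Vero cells. VR ≥1.0 means definite activity, 0.5-0.9 marginal to moderate, and <0.5 usually none. Ranges are pooled from several tests.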

Mus musculus [2] = experiment: Antineoplastic activity of compound in mice inoculated with 10e 5 L1210 leukemia cells was measured as T/C after ip administration of 25 […]; format: functional
Summary of the method: (§2)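 L1210 leukemia, 10⁵ cells inoculated intraperitoneally into mice on day 0, following NCI protocols. Compound given intraperitoneally as a solution or suspension once daily on days 1-9. T/C % compares lifespan of treated mice with untreated leukemic control mice.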

Human alphaherpesvirus 2 [3] = experiment: Concentration required to inhibit HSV type 2 strain MS induced cytopathogenic affects by 50%; format: functional
Summary of the method: (§3)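 Inhibition of cytopathogenic effect caused by HSV-1 strain 377 or HSV-2 strain MS, replicating in secondary rabbit kidney cell cultures or in Vero cells. MIC₅₀ is the concentration giving 50% inhibition of virus-induced CPE. Ranges are pooled from several tests in either host cell type.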

Mus musculus [4] = experiment: Antineoplastic activity of compound in mice inoculated with 10e 5 L1210 leukemia cells was measured as T/C after ip administration of 100 […]; format: functional; summary of the method: as §2
L1210 [5] = experiment: Antineoplastic activity of compound in mice inoculated with 10e 5 L1210 leukemia cells was measured as weight change after ip administration of 100 […]; format: functional, Mus musculus
Summary of the method: (§4)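 Mice received 10⁵ L1210 leukemia cells ip on day 0, then compound ip as a solution or suspension q.d. days 1-9, following NCI protocols. Weight-change difference is the mean weight change of treated mice minus that of untreated leukemic controls, both measured on day 5.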

L1210 [6] = experiment: Antineoplastic activity of compound in mice inoculated with 10e 5 L1210 leukemia cells was measured as weight change after ip administration of 200 […]; format: functional, Mus musculus; summary of the method: as §4
Mus musculus [7] = experiment: Antineoplastic activity of compound in mice inoculated with 10e 5 L1210 leukemia cells was measured as T/C after ip administration of 50 […]; format: functional; summary of the method: as §2
Human alphaherpesvirus 1 [8] = experiment: Concentration required to inhibit HSV type 1 strain 377 induced cytopathogenic affects by 50%; format: functional; summary of the method: as §3
L1210 [9] = experiment: Antineoplastic activity of compound in mice inoculated with 10e 5 L1210 leukemia cells was measured as weight change after ip administration of 50 […]; format: functional, Mus musculus; summary of the method: as §4
[10] = Compound was evaluated for cytotoxicity to KB cells (derived from human epidermoid carcinoma); format: cell-based; details: read-out: ED50 (the source's name)
Summary of the method: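 KB cells grown in culture and tested under the National Cancer Institute cytotoxicity protocol. The value is reported as ED50 in mcg/mL.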

Mus musculus [11] = experiment: Antineoplastic activity of compound in mice inoculated with 10e 5 L1210 leukemia cells was measured as T/C after ip administration of 200 […]; format: functional; summary of the method: as §2
L1210 [12] = experiment: Antineoplastic activity of compound in mice inoculated with 10e 5 L1210 leukemia cells was measured as weight change after ip administration of 25 […]; format: functional, Mus musculus; summary of the method: as §4
Human alphaherpesvirus 1 [13] = experiment: In vitro antiviral activity in secondary cultures of rabbit kidney cells infected with HSV type 1 strain 377; format: functional; summary of the method: as §1
Mus musculus [14] = experiment: Antineoplastic activity of compound in mice inoculated with 10e 5 L1210 leukemia cells was measured as T/C after ip administration of 50 mg/kg; format: functional; details: route intraperitoneal; summary of the method: as §2
Mus musculus [15] = experiment: Antineoplastic activity of compound in mice inoculated with 10e 5 L1210 leukemia cells was measured as T/C after ip administration of 200 mg/kg; format: functional; details: route intraperitoneal; summary of the method: as §2
L1210 [16] = experiment: Antineoplastic activity of compound in mice inoculated with 10e 5 L1210 leukemia cells was measured as weight change after ip administration of 50 mg/kg; format: functional, Mus musculus; details: route intraperitoneal; summary of the method: as §4
L1210 [17] = experiment: Antineoplastic activity of compound in mice inoculated with 10e 5 L1210 leukemia cells was measured as weight change after ip administration of 200 mg/kg; format: functional, Mus musculus; details: route intraperitoneal; summary of the method: as §4
Human alphaherpesvirus 1 [18] = experiment: In vitro antiviral activity in secondary cultures of rabbit kidney cells against HSV type 1 strain 377; format: functional; summary of the method: as §1
Human alphaherpesvirus 1 [19] = experiment: In vitro antiviral activity in secondary cultures of rabbit kidney cells infected with HSV type 1 strain HF; format: functional
Vaccinia virus = experiment: In vitro for antiviral activity in secondary cultures of rabbit kidney cells infected with vaccinia virus; format: functional, Orthopoxvirus vaccinia
Human alphaherpesvirus 1 [20] = experiment: Concentration required to inhibit HSV type 1 strain HF induced cytopathogenic affects by 50%; format: functional
Human alphaherpesvirus 2 [21] = experiment: In vitro antiviral activity in secondary cultures of rabbit kidney cells against HSV type 2 strain MS; 1.6-2.3; format: functional; summary of the method: as §1
Human alphaherpesvirus 1 [22] = experiment: In vitro antiviral activity in secondary cultures of rabbit kidney cells against HSV type 1 strain 377; 2.5-3.1; format: functional; summary of the method: as §1
Human alphaherpesvirus 2 [23] = experiment: Concentration required to inhibit HSV type 2 strain MS induced cytopathogenic affects by 50%; 6.4-30; format: functional; summary of the method: as §3
Human alphaherpesvirus 1 [24] = experiment: Concentration required to inhibit HSV type 1 strain 377 induced cytopathogenic affects by 50%; 6.4-9.8; format: functional; summary of the method: as §3
[25] = Human alphaherpesvirus 1, read-out: MIC50

## Nc1nc(Cl)c2nnn(C3CC(O)C(CO)C3)c2n1 (centres undefined)
Human alphaherpesvirus 2 [1]
  Virus rating: 1.9
Mus musculus [2]
  T/C: 118%
Human alphaherpesvirus 2 [3]
  MIC50: 23 µg/mL (≈ 80.8 µM)
Mus musculus [4]
  T/C: 100%
L1210 [5]
  Weight change: -3.4 g
L1210 [6]
  Weight change: -4.4 g
Mus musculus [7]
  T/C: 105%
Human alphaherpesvirus 1 [8]
  MIC50: 1.6 µg/mL (≈ 5.62 µM)
Human alphaherpesvirus 1 [8]; [25]
  MIC50: < 1 µg/mL
L1210 [9]
  Weight change: -1.5 g
[10]
  CC50: 10 µg/mL (≈ 35.1 µM)
Mus musculus [11]
  T/C: 78%
L1210 [12]
  Weight change: -1 g
Human alphaherpesvirus 1 [13]
  Virus rating: 5 and 4.5

## Nc1nc(N)c2ncn(C3CC(O)C(CO)C3)c2n1 (centres undefined)
Human alphaherpesvirus 2 [1]
  Virus rating: 2.9
Mus musculus [14]
  T/C: 104%
Human alphaherpesvirus 2 [3]
  MIC50: 2.4 µg/mL (≈ 9.08 µM)
Mus musculus [15]
  T/C: 79%
L1210 [16]
  Weight change: -2.8 g
L1210 [17]
  Weight change: -5.5 g
Human alphaherpesvirus 1 [8]
  MIC50: 0.3 µg/mL (≈ 1.14 µM)
Human alphaherpesvirus 1 [8]; [25]
  MIC50: 0.6 µg/mL (≈ 2.27 µM)
Human alphaherpesvirus 1 [18]
  Virus rating: 4.7
[10]
  CC50: > 100 µg/mL
Human alphaherpesvirus 1 [13]
  Virus rating: 4.5

## OCC1CC(n2nnc3c(O)ncnc32)C(O)C1O (centres undefined)
Human alphaherpesvirus 1 [19]
  Virus rating: 1.5
Vaccinia virus
  Virus rating: 1.2
Human alphaherpesvirus 1 [20]; [25]
  MIC50: 298 µg/mL (≈ 1120 µM)

## Cc1cn(C2CC(CO)C(O)C2O)c(=O)[nH]c1=O (centres undefined)
Human alphaherpesvirus 2 [1]
  Virus rating: 3.2
Human alphaherpesvirus 2 [3]
  MIC50: 7 µg/mL (≈ 27.3 µM)
Human alphaherpesvirus 1 [8]; [25]
  MIC50: 0.8 µg/mL (≈ 3.12 µM)
Human alphaherpesvirus 1 [13]
  Virus rating: 5.4

## OCC1CC(n2cnc3c(O)ncnc32)C(O)C1O (centres undefined)
Human alphaherpesvirus 1 [19]
  Virus rating: 2.1
Vaccinia virus
  Virus rating: 1.9
Human alphaherpesvirus 1 [20]; [25]
  MIC50: 97 µg/mL (≈ 364 µM)

## Nc1ccn([C@@H]2C[C@H](CO)[C@@H](O)[C@H]2O)c(=O)n1 (stereo in doubt; form 2)
Human alphaherpesvirus 2 [1]
  Virus rating: 3.2
Human alphaherpesvirus 1 [19]
  Virus rating: 0.8
Human alphaherpesvirus 2 [3]
  MIC50: 2.4 µg/mL (≈ 9.95 µM)
Vaccinia virus
  Virus rating: 0.9
Human alphaherpesvirus 1 [20]
  MIC50: 68 µg/mL (≈ 282 µM)

## Nc1ncnc2c1ncn2[C@@H]1O[C@H](CO)[C@@H](O)[C@@H]1O [VIDARABINE]
Human alphaherpesvirus 2 [21]
  Virus rating: 1.6
Human alphaherpesvirus 1 [22]
  Virus rating: 2.5
Human alphaherpesvirus 2 [23]
  MIC50: 6.4 µg/mL (≈ 23.9 µM)
Human alphaherpesvirus 1 [24]
  MIC50: 6.4 µg/mL (≈ 23.9 µM)
